High-throughput results: PubChem, The Scripps Research Institute Molecular Screening Center
OXTR potentiate: human OXTR potentiation; activation, % at 3 µM; AID 2445; CHO-OTR cells, Fluo-8 calcium fluorescence, potentiator mode; 0% = oxytocin EC15, 100% = EC100; P30559; 320,000 compounds, 0.061% hits;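 active means activation above that plate's cutoff, the mean activation of tested compounds plus 3 SD, cut at about 6.6% in these data, passing the limit was not always enough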
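Dosing: Single dose, 3.0 µM nominal final compound concentration | Material: Human OTR in CHO cells | Technique: Kinetic Fluo-8 calcium fluorescence | Benchmarks: EC15 oxytocin alone as 0%, 75 nM oxytocin as 100% | Probe or stimulus: Oxytocin at about EC15, sub-maximal agonist stimulus | Incubation: Compound 6 min at room temperature before oxytocin, 100 s read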
zfTRPN1 agonist: zebrafish TRPN1 (NompC) channel agonism | AID 1424 | 220,000 compounds, 0.18% hits | activation, % at 3 µM | HEK293 zebrafish TRPN1-YFP, Fluo-8 calcium fluorescence; 100% = response to 87 µM carbachol;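 active means activation above its plate's cutoff, the mean activation of test wells on that plate plus 3 SD, cut at about 19% in these data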
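Assay system: Zebrafish TRPN1-YFP in HEK293 cells | Incubation: Dye loading 1 h at 37 °C, then 30 min room temperature | Measured by: Kinetic Fluo-8 fluorescence, ex 470-495, em 515-575 nm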
V1R ag counter: counter-screen for oxytocin receptor agonists: human V1a receptor agonists. P37288. CHO-V1R cells, Fluo-8 calcium fluorescence, agonist mode; 0% DMSO, 100% 3 nM vasopressin. activation, % at 3 µM. 320,000 compounds, 0.25% hits. AID 2797;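 active means activation above the mean activation of all tested compounds plus 3 SD, per screening run, cut at about 20% in these data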;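 further: signal is peak over basal fluorescence ratio across a 100 second FLIPR read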
TRPML3 ag: agonists of human TRPML3 channel | HEK293 TRPML3-YFP, Fluo-8 calcium fluorescence; 100% = the carbachol control signal | activation, % at 3 µM | 220,000 compounds, 0.29% hits | AID 1448;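 active means activation above its plate's cutoff, the mean activation of the plate's test wells plus 3 SD, cut at about 12% in these data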
Target sequence (Q8TDD5 whole entry, looked up): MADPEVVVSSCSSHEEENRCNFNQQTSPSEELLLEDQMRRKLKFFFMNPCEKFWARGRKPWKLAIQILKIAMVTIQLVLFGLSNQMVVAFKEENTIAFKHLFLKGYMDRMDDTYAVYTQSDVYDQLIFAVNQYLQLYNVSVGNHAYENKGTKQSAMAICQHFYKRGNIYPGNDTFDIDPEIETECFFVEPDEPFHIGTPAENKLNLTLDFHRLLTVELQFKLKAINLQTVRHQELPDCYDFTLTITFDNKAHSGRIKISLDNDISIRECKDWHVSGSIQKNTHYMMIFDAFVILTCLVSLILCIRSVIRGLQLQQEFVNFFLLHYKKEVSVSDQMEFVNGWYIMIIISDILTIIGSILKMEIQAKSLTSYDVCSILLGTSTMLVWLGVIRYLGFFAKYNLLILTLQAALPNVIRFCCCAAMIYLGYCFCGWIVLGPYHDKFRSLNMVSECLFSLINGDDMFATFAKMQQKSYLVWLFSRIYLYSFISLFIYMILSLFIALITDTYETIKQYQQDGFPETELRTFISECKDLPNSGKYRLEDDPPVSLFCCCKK
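Test system: HEK293 cells stably carrying human TRPML3-YFP; Doses: single dose, 3 µM final nominal compound, 0.3% DMSO final; Schedule: dye loading 1 h 37 °C then 30 min ambient, 125 s read; Technique: Fluo-8 calcium fluorescence; Benchmarks: high control carbachol 87 µM, low control DMSO.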
OXTR agonist: agonists of human oxytocin receptor. P30559. CHO-OTR cells, Fluo-8 calcium fluorescence; normalized: DMSO 0%, oxytocin 100%. activation, % at 3 µM. 320,000 compounds, 0.32% hits. AID 2435;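 active means activation above the mean of all tested compounds plus 3 SD, cutoff set per screening run, cut at about 20% in these data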;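 further: peak over basal fluorescence ratio from a 100 s FLIPR kinetic read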
TRPN1 ag 2: activates zebrafish TRPN1, counter-screen for TRPML3 agonists; shares compounds with TRPML3 ag; HEK293 zebrafish TRPN1-YFP, Fluo-8 calcium fluorescence; scaled: carbachol wells 100%, DMSO wells 0%; activation, % at 3 µM; 310 compounds, 10% hits; AID 1525;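 active means mean activation over replicates above a set limit taken from the earlier TRPN1 channel primary screen, cut at about 19% in these data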
TRPML3 confirm: human TRPML3 agonism, confirmation; activation, % at 3 µM; 310 compounds, 80% hits; HEK293 TRPML3-YFP, Fluo-8 calcium fluorescence; 100% set by carbachol, 0% by DMSO; shares compounds with TRPML3 ag;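 active means activation above a set limit derived from the earlier primary screen, cut at about 12% in these data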
OXTR ag confirm: human OXTR agonism, confirmation | shares compounds with OXTR agonist | CHO-OTR cells, Fluo-8 calcium fluorescence, agonist | activation, % at 3 µM | 390 compounds, 20% hits;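 active means mean activation above about 20% derived from the earlier single-dose screen, limit read from the data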;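 further: peak over minimum fluorescence ratio per well during a 100 second FLIPR read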
V1R ag counter 3x: counter-screen for oxytocin receptor agonists: V1a receptor agonists | shares compounds with OXTR agonist | CHO-V1R cells, Fluo-8 calcium fluorescence, agonist | activation, % at 3 µM | 390 compounds, 10% hits | AID 434991;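 active means mean activation over triplicate exceeds the hit threshold set in the earlier primary screen, cut at about 20% in these data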;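 further: peak over basal fluorescence ratio within a 100 second read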
Each line names hits and unclear results; the compound was inactive in the other large screens (follow-up assays come after a bar, where shown). An excerpt weighted towards active compounds, which were near 0.55% of everything screened.

CCOC(=O)c1ccc(NC(=O)c2c(O)[nH]c(=O)[nH]c2=O)cc1	zfTRPN1 agonist 307.7, TRPML3 ag 247.0
O=C1NC(=O)N(Cc2ccc(F)cc2)C(=O)/C1=C\c1ccoc1	V1R ag counter 29.2, OXTR agonist 30.9
CCOC(=O)c1c(C)n(Cc2ccco2)c2c1cc(O)c1ccccc12	none
COC(=NC1CCCC1)C(O)c1c[nH]c2ccccc12 (centres undefined)	none
COc1cccc(CCNCc2ccc(SC)cc2)c1	none
CCOc1ccc(NC(=O)c2c(O)[nH]c(=O)[nH]c2=O)cc1	none (no result: zfTRPN1 agonist, TRPML3 ag)
CNC(=O)NC(O)C(Cl)(Cl)Cl (centres undefined)	none (no result: zfTRPN1 agonist, TRPML3 ag)
Cc1ccc2c(c1)CC1(CN2C)C(=O)NC(=O)N(CCC2=CCCCC2)C1=O (centres undefined)	none
CCCCCCn1c(=O)c(C(=O)Nc2ncccc2C)c(O)c2ccccc21	V1R ag counter 45.6, OXTR agonist 37.8 (no result: zfTRPN1 agonist, TRPML3 ag)
COC(=O)C1=C(c2ccc(C(C)=O)cc2)C[C@@H]2CC[C@H]1N2C(=O)N1CCCCC1	none (no result: zfTRPN1 agonist, TRPML3 ag)
Cc1nc2cc(C(F)(F)F)ccc2n1C1CCN(Cc2nnnn2Cc2cccs2)CC1	V1R ag counter 36.6, OXTR agonist 32.5
O=C1NC(=O)N(c2ccc(Cl)cc2)C(=O)/C1=C\c1ccc(Sc2nc3ccccc3[nH]2)o1	zfTRPN1 agonist 21.6, V1R ag counter 36.3, TRPML3 ag 12.2, OXTR agonist 29.4
CCCCn1c(=O)c(C(=O)NCc2ccccc2Cl)c(O)c2ccccc21	OXTR agonist 38.0 (no result: zfTRPN1 agonist, TRPML3 ag) | OXTR ag confirm inactive | V1R ag counter 3x inactive
CCCCCn1c(=O)c(C(=O)Nc2ccccc2C)c(O)c2ccccc21	none (no result: zfTRPN1 agonist, TRPML3 ag)
CCOC(=O)C1CCN(/C=C2/C(=O)NC(=O)N(Cc3ccco3)C2=O)CC1	none
Oc1ccc(C2NCc3ccccc3-n3cccc32)cc1Cl (centres undefined)	OXTR agonist 27.9 | OXTR ag confirm inactive | V1R ag counter 3x inactive
O=C1/C(=C\c2ccccc2)C2OCC=C3CN4CCC56c7ccccc7N1C5C2C3CC46 (centres undefined)	OXTR agonist 20.1
CN1/C(=C\C=C2C(=O)NC(=O)NC2=O)C(C)(C)c2ccccc21	zfTRPN1 agonist 42.3, V1R ag counter 31.5, TRPML3 ag 17.4, OXTR agonist 25.0
O=C1CCCN1CC#CCN1CCCC1	TRPML3 ag 26.6 | TRPN1 ag 2 inactive | TRPML3 confirm 35.0
CN1/C(=C\C=C\C2=[N+](C)c3ccc4ccccc4c3C2(C)C)C(C)(C)c2ccccc21	zfTRPN1 agonist 23.8, V1R ag counter 58.7, TRPML3 ag 28.7, OXTR agonist 80.5
O=C1CC2OCC=C3CN4CCC56c7cc([N+](=O)[O-])ccc7N1C5C2C3CC46 (centres undefined)	none
Cc1nc2cc(C(F)(F)F)ccc2n1C1CCN(Cc2nnnn2Cc2ccc3c(c2)OCO3)CC1	none
CCCCn1c(=O)c(C(=O)Nc2ncccc2C)c(O)c2ccccc21	V1R ag counter 38.7, OXTR agonist 35.5 (no result: zfTRPN1 agonist, TRPML3 ag)
CC1(C)CSC(=NCc2ccccc2)N1	zfTRPN1 agonist 60.7, TRPML3 ag 58.1
C=C(C=O)C[C@@H]1C[C@H](O)C2OC3C[C@]4(C)OC5/C=C\CC6OC7C(CC=CCC6OC5CCCC4OC3CC2O1)OC1CC2OC3CC(=O)OC3C[C@@H](C)C[C@@]2(C)OC1C[C@@H]7C (some centres undefined)	none (no result: zfTRPN1 agonist, TRPML3 ag)
